In PubChem BioAssay AID1885 (Broad Institute, 2009):
Values joined by “and” are separate entries in the source; they are usually repeats but may differ in a detail not shown here. Equal entries are not always repeated. The whole screen tested about 300,000 compounds, of which about 4,400 (1.5%) were called active.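 How the source made its calls: active means mean inhibition across valid replicates above about 55% (limit read from the data); inconclusive means mean below that limit but half or more replicates reach it; inactive means mean below it, under half of replicates reach it.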 The sample as a whole holds a higher share of actives than the screen did. More than one record can exist for a structure, and the calls need not agree.

experiment: Trypanosoma cruzi replication blockers in host cells – luminescence, NIH3T3 host cells, primary screen (AID 1885);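 further: signal also drops with host cell toxicity which is not excluded here; 0% = plate median of DMSO wells and 100% = zero luminescence signal; higher percent means less beta-gal luminescence so fewer parasites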; conditions: T. cruzi beta-gal in NIH3T3, luminescence, 90 h; stronger effect = higher value; concentration not given here
How it was run: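 Test system: β-gal T. cruzi (Tulahuen C4) inside NIH/3T3 cells / Quantity: 5,000 cells/well / Measured by: luminescence from GalScreen with 0.05% NP40, read after 60 min / Medium: DMEM plus 2% FBS / Measure: parasite load inhibition, % / Reagent: Tulahuen C4 trypomastigotes, 5000/well / Schedule: co-culture of at least 90 h after 3 h attachment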

SMILES | inhibition
COc1cc(/C=N/NC(=O)CNC(=O)c2ccncc2)ccc1OC(C)=O | -4.41% (inactive)
O=C(N/N=C/c1ccc([N+](=O)[O-])o1)c1cn(-c2ccccc2)nc1-c1ccc(F)cc1 | 69.4% (active)
Cc1ccc(CN(Cc2cccnc2)C(=S)Nc2cccc(Cl)c2C)cc1 | 3% (inactive)
Clc1ccc(-c2cc(-c3ccccn3)on2)c(Cl)c1 | 14.9% (inactive)
Cc1[nH]nc(-c2ccc(OCc3cnn(-c4ccccc4)c3)cc2O)c1Oc1ccc(Cl)cc1 | 57.6% (active)
CC(NC(=O)c1cc2cc(Cl)ccc2oc1=N)c1ccccc1 (stereo not drawn) | -3.32% (inactive)
C=CCNC(=S)N/N=C/c1ccc(C)s1 | 50.5% (inactive)
COc1cccc(N(CC(=O)NC2CCCCCC2)S(=O)(=O)c2ccccc2)c1 | 21.4% (inactive)
CN1CCN(c2ccc(NC(=O)c3ccccc3)cc2)CC1 | -2.93% (inactive)
Cc1cc(-n2nc(C)cc2C)n2nc(C)c(-c3ccccc3)c2n1 | 14.4% (inactive)
COc1ccc2sc(N(CCCN(C)C)C(=O)c3ccc(S(=O)(=O)N(C)C4CCCCC4)cc3)nc2c1 | 61% (active)
COc1ccc(CCN(C)C(=O)C2CCCN(Cc3ccc(OC)c(OC)c3)C2)cc1OC (stereo not drawn) | 66.2% (active) and 34.7% (inactive)
Cc1nn(C)c(C)c1CN(C(=O)CCc1nnc(Cc2c[nH]c3ccccc23)o1)C(C)C | 9.23% (inactive)
Nc1scc[n+]1Cc1cccc2cccnc12 | -1.61% (inactive)
Cc1ccccc1C(=O)NNC(=O)CN1C(=O)c2ccccc2C1=O | -15.4% (inactive)
O=C(OCC(=O)N1CCCC1=O)c1cc(S(=O)(=O)N2CCOCC2)ccc1Cl | -8.41% (inactive)
COc1ccc(CCNC(=O)COC(=O)/C=C/c2cccs2)cc1OC | -3.17% (inactive)
O=C(NCCC1=CCCCC1)c1ccc(Cl)c([N+](=O)[O-])c1 | -28% (inactive)
CC[C@@]12C(=O)N(c3ccccc3)C(=O)N1[C@H](c1ccc(Br)cc1)[C@@H]1C(=O)N(C(C)(C)C)C(=O)[C@@H]12 | 1.35% (inactive)
COc1ccc(Oc2c(Cl)cnn(-c3ccccc3)c2=O)cc1 | -11.4% (inactive)
COc1ccc(S(=O)(=O)N(CC(=O)N/N=C/c2ccccc2C(=O)O)c2ccccc2OC)cc1 | 20.6% (inactive)
COc1ccc(/C=C/C(=O)Nc2c(C)nn(C)c2C)cc1COc1ccc(Br)cc1 | 30.9% (inactive)
O=C(COc1ccccc1)Nc1ccc(F)cc1 | -10.9% (inactive)
